Columns and labels:
[1] = Elimination half life in monkey liver microsomes measured after 1 hr; assay type: ADME, Macaca mulatta, Microsome; settings: rhesus monkey, read-out: beta t1/2
Procedure, shortened: (§1)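 Compound incubated 1 h with mouse, rat, dog, monkey or human liver microsomes. Derived values were the elimination rate constant k, the elimination half-life T1/2 and the intrinsic clearance CLint.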

[2] = Elimination half life in rat liver microsomes measured after 1 hr; assay type: ADME, Microsome; settings: read-out: beta t1/2; procedure, shortened: as §1
[3] = Elimination half life in mouse liver microsomes measured after 1 hr; assay type: ADME, Microsome; settings: read-out: beta t1/2; procedure, shortened: as §1
[4] = Elimination rate constant in dog liver microsomes measured after 1 hr; assay type: ADME, Canis lupus familiaris, Microsome; procedure, shortened: as §1
[5] = Elimination rate constant in human liver microsomes measured after 1 hr; assay type: ADME, Microsome; procedure, shortened: as §1
[6] = Elimination half life in human liver microsomes measured after 1 hr; assay type: ADME, Microsome; settings: read-out: beta t1/2; procedure, shortened: as §1
[7] = Elimination half life in dog liver microsomes measured after 1 hr; assay type: ADME, Canis lupus familiaris, Microsome; settings: read-out: beta t1/2; procedure, shortened: as §1
[8] = Toxicity in Sprague-Dawley rat assessed as change in body weight at 1000 mg/kg, po administered as single dose measured on day 7 (reference value: 298 +/- 14 g); assay type: organism-based; settings: in vivo, 168 h, time 7 day
MDA-MB-468 [9] = assay: Induction of apoptosis in human MDA-MB-468 cells assessed as early apoptotic cells at 1 uM measured after 72 hrs by Annexin V-FITC/propidium iodide staining based flow cytometry (reference value: 3.88%); assay type: functional
[10] = Intrinsic clearance in mouse liver microsomes measured after 1 hr; assay type: ADME, Microsome; settings: read-out: CLH; procedure, shortened: as §1
[11] = biological target: Phosphatidylinositol 4,5-bisphosphate 3-kinase catalytic subunit alpha isoform (Homo sapiens, UniProt P42336); assay: Inhibition of PI3Kalpha (unknown origin)
Phosphatidylinositol 4,5-bisphosphate 3-kinase catalytic subunit alpha isoform, sequence (P42336 whole entry, canonical isoform): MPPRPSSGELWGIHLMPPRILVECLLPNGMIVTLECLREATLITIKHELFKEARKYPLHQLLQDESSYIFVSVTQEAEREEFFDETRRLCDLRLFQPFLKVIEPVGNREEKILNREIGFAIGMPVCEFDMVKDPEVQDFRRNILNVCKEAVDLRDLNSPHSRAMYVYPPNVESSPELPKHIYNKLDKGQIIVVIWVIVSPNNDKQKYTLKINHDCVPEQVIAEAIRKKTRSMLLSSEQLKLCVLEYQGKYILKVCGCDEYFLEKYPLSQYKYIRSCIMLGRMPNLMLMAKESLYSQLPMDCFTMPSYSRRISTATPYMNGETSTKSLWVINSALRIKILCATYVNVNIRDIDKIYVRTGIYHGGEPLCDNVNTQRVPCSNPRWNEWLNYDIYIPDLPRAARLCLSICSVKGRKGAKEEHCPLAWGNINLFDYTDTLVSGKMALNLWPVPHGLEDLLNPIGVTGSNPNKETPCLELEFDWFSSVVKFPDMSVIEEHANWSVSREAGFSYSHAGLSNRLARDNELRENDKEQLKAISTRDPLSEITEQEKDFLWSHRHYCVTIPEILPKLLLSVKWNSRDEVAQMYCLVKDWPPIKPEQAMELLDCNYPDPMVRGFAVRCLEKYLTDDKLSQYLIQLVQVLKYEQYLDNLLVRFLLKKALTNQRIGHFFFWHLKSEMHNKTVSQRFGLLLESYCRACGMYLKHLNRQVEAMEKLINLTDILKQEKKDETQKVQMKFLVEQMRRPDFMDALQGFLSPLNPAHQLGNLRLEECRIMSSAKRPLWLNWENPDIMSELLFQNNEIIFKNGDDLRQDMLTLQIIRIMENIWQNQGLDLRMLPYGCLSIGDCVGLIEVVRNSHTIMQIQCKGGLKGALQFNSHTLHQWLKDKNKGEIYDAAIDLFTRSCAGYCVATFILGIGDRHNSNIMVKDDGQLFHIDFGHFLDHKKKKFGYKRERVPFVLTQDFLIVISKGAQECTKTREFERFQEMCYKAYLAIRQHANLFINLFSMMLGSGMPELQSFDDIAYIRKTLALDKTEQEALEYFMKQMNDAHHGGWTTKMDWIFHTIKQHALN
Procedure, shortened: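 PARP-1 and PI3Kα enzyme inhibition. IC50 taken from dose-response curves and given as mean ± SD of three independent experiments.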

[12] = Toxicity in Sprague-Dawley rat assessed as change in body weight at 1000 mg/kg, po administered as single dose measured on day 4 (reference value: 280 +/- 12 g); assay type: organism-based; settings: in vivo, 96 h, time 4 day
[13] = Toxicity in MDA-MB-468 cells xenografted BALB/c mouse assessed as change in body weight at 50 mg/kg, ip administered every two days for 34 days measured at 2 days interval during compound dosing; settings: in vivo, 816 h
[14] = Elimination rate constant in mouse liver microsomes measured after 1 hr; assay type: ADME, Microsome; procedure, shortened: as §1
[15] = Toxicity in Sprague-Dawley rat administered as single oral dose; settings: in vivo
Procedure, shortened: (§2)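 Sprague-Dawley rats, n = 6 (3 male, 3 female), given a single oral dose of 1000 mg/kg. Deaths and body-weight change were recorded to estimate the maximum tolerated dose.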

[16] = Apparent permeability across basolateral to apical side in human Caco2 cells at 5 uM measured after 120 mins; assay type: ADME, cell-based; settings: Caco-2
Procedure, shortened: (§3)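 Bidirectional permeability run, apical-to-basolateral and basolateral-to-apical. Test compound at 5 µM, incubated 120 min. Papp (10^-6 cm/s), recovery (%) and efflux ratio reported as the mean of two experiments.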

[17] = biological target: Voltage-gated inwardly rectifying potassium channel KCNH2 (Homo sapiens, UniProt Q12809); assay: Inhibition of human ERG
Voltage-gated inwardly rectifying potassium channel KCNH2, sequence (Q12809 whole entry): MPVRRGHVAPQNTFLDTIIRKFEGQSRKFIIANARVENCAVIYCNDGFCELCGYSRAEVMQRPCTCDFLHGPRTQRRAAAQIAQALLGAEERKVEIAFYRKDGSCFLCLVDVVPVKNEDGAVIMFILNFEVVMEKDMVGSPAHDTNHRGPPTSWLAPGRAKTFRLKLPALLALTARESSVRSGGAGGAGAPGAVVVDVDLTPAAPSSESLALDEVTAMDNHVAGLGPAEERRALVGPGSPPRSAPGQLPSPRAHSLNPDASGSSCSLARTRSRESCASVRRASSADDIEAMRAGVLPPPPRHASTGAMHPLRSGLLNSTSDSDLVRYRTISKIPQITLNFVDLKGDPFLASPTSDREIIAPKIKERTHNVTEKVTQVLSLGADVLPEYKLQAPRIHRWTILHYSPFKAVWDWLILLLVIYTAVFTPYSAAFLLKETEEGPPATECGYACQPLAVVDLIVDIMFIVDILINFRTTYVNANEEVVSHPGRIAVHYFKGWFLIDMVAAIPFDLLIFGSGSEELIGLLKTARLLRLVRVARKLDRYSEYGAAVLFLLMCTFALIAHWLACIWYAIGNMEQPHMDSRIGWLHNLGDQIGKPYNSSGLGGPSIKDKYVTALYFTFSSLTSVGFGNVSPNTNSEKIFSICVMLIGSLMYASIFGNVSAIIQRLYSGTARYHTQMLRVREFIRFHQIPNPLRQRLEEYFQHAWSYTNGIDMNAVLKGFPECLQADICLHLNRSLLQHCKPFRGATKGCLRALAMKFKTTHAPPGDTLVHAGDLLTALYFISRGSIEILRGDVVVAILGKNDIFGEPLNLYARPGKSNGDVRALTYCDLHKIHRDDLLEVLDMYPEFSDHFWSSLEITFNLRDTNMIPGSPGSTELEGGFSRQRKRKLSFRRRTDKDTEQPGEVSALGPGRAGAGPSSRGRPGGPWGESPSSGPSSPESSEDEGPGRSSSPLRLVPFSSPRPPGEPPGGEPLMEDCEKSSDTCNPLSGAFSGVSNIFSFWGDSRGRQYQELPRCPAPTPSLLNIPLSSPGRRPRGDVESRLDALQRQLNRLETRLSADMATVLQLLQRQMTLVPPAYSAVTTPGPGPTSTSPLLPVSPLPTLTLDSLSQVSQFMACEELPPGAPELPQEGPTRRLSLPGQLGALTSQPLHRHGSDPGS

[18] = Elimination rate constant in monkey liver microsomes measured after 1 hr; assay type: ADME, Macaca mulatta, Microsome; settings: rhesus monkey; procedure, shortened: as §1
[19] = biological target: Phosphatidylinositol 4,5-bisphosphate 3-kinase catalytic subunit beta isoform (Homo sapiens, UniProt P42338); assay: Inhibition of PI3Kbeta (unknown origin)
Phosphatidylinositol 4,5-bisphosphate 3-kinase catalytic subunit beta isoform, sequence (P42338 whole entry, canonical isoform): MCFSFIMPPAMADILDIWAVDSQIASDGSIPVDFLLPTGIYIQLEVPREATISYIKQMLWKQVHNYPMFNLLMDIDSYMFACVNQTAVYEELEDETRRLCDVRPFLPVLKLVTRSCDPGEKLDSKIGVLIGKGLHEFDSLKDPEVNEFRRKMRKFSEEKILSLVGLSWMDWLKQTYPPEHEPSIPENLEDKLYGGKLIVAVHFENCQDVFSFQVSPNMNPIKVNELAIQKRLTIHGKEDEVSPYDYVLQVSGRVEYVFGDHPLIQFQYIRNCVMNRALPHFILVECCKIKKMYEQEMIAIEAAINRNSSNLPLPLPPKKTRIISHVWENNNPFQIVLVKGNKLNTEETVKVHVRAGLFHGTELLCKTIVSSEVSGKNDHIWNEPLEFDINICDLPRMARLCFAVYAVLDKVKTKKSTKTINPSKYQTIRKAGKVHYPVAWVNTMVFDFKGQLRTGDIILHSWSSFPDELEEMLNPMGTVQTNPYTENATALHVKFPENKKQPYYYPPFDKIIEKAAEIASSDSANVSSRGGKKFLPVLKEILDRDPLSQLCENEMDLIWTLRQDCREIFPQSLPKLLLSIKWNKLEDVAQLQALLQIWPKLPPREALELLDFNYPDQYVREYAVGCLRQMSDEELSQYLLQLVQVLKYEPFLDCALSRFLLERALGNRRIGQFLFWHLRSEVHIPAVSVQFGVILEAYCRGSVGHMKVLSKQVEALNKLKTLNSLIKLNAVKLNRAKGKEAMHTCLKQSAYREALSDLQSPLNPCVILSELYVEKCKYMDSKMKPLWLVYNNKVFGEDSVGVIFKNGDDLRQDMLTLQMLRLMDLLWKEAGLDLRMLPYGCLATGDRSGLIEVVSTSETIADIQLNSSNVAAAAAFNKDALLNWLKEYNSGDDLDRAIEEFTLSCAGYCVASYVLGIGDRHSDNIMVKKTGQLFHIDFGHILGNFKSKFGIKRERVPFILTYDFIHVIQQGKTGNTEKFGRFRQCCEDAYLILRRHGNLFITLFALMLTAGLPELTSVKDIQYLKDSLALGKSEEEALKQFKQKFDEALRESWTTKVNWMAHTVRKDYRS

[20] = biological target: Poly [ADP-ribose] polymerase 2 (Homo sapiens, UniProt Q9UGN5); assay: Inhibition of PARP2 (unknown origin)
Poly [ADP-ribose] polymerase 2, sequence (Q9UGN5 whole entry): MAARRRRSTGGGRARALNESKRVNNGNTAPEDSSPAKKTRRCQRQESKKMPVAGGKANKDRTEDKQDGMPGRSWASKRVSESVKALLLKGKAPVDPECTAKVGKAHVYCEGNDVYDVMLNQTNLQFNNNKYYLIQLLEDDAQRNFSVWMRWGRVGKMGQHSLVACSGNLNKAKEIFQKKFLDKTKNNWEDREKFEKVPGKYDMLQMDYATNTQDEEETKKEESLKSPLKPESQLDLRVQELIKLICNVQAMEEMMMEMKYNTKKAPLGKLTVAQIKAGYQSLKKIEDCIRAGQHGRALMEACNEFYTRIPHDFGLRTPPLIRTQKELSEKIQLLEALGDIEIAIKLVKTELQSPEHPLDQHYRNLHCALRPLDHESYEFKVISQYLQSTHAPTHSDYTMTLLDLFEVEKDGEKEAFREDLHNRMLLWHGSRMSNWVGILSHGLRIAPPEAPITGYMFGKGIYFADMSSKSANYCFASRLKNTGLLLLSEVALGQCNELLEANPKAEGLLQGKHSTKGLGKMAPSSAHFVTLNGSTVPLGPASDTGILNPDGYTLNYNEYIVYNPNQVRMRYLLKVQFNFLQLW

[21] = Intrinsic clearance in rat liver microsomes measured after 1 hr; assay type: ADME, Microsome; settings: read-out: CLH; procedure, shortened: as §1
[22] = Apparent permeability across apical to basolateral side in human Caco2 cells at 5 uM measured after 120 mins; assay type: ADME, cell-based; settings: Caco-2; procedure, shortened: as §3
[23] = Toxicity in […] cells xenografted BALB/c mouse assessed as mortality at 50 mg/kg, ip administered every two days for 34 days; assay type: organism-based; settings: in vivo, 816 h, time 34 day
[24] = biological target: Phosphatidylinositol 4,5-bisphosphate 3-kinase catalytic subunit gamma isoform (Homo sapiens, UniProt P48736); assay: Inhibition of PI3Kgamma (unknown origin)
Phosphatidylinositol 4,5-bisphosphate 3-kinase catalytic subunit gamma isoform, sequence (P48736 whole entry, canonical isoform): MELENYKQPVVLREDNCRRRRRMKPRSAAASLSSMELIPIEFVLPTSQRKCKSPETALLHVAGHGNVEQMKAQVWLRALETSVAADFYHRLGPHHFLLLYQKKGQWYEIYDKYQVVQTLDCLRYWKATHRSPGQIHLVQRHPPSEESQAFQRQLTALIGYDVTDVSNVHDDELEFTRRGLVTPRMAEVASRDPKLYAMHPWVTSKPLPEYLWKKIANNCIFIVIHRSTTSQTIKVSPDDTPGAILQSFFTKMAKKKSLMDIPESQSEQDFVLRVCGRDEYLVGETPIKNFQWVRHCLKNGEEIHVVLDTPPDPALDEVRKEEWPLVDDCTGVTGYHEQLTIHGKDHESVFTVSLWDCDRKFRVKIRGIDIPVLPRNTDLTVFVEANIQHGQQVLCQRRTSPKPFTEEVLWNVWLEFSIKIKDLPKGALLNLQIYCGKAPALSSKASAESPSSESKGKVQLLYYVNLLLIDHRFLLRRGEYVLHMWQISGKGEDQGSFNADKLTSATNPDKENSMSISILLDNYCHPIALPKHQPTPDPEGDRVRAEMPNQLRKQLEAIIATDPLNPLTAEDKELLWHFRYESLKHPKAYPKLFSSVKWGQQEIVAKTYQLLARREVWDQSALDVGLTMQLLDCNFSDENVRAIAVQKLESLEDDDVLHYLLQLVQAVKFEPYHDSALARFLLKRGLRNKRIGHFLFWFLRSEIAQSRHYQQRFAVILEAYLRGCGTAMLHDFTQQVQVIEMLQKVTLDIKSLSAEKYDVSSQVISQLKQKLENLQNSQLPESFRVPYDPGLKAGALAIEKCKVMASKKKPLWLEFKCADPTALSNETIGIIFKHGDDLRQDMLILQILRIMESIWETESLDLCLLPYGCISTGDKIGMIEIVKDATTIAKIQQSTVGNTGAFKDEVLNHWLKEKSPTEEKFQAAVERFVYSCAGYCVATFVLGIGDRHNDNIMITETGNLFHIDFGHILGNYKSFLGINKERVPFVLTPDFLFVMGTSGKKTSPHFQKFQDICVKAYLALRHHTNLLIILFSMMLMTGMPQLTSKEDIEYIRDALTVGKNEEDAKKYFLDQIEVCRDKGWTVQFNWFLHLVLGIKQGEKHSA

[25] = Apparent permeability across basolateral to apical side in human Caco2 cells assessed as drug recovery at 5 uM measured after 120 mins; assay type: ADME, cell-based; settings: Caco-2, read-out: Drug recovery; procedure, shortened: as §3
[26] = Toxicity in Sprague-Dawley rat assessed as death at 1000 mg/kg, po administered as single dose; assay type: organism-based; settings: in vivo; procedure, shortened: as §2
MDA-MB-468 [27] = assay: Antitumor activity against human MDA-MB-468 cells xenografted in BALB/c mouse assessed as tumor growth inhibition at 50 mg/kg, ip administered every two days for 34 days relative to control; settings: MDA-MB-468, ip, 816 h, read-out: TGI
[28] = Intrinsic clearance in dog liver microsomes measured after 1 hr; assay type: ADME, Canis lupus familiaris, Microsome; settings: read-out: CLH; procedure, shortened: as §1
[29] = biological target: T1, Phosphatidylinositol 4,5-bisphosphate 3-kinase catalytic subunit delta isoform (Homo sapiens, UniProt O00329); assay: Inhibition of PI3Kdelta (unknown origin)
T1 sequence (O00329 whole entry): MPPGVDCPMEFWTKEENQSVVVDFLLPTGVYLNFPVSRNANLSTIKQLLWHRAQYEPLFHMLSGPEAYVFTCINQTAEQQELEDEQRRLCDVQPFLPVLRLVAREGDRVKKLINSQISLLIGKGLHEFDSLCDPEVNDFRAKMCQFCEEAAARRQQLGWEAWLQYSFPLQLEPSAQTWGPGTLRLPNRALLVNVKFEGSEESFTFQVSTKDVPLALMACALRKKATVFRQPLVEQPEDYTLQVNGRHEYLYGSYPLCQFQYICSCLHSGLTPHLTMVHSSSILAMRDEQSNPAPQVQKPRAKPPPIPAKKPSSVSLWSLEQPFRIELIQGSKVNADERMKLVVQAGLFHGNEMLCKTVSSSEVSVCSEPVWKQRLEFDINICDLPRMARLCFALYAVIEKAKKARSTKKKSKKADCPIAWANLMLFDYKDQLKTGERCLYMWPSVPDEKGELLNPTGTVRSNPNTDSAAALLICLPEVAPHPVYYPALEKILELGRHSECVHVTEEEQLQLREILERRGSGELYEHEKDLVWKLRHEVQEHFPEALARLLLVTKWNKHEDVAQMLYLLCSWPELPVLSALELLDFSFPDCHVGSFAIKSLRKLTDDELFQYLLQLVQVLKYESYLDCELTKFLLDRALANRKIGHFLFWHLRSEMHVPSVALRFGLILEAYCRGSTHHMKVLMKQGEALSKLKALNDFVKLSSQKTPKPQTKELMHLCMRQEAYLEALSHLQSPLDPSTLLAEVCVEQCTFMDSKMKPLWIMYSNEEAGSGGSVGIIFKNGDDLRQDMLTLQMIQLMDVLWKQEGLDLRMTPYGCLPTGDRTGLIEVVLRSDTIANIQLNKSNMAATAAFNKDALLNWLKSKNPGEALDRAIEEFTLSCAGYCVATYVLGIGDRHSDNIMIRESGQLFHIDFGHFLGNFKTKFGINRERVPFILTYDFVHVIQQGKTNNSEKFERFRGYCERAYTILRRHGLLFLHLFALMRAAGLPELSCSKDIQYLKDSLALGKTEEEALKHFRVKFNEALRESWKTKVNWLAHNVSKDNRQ

[30] = Intrinsic clearance in human liver microsomes measured after 1 hr; assay type: ADME, Microsome; settings: read-out: CLH; procedure, shortened: as §1

**Q.** For NC(=O)c1cccc2cc(C(=O)N3CCN(c4nc(-c5cnc(NC(=O)CN6CCOCC6)cc5C(F)(F)F)nc(N5CCOCC5)n4)CC3)oc12, which half-life [1] is on record?
**A.** 59.1 min

**Q.** And the half-life [2]?
**A.** 42.2 min

**Q.** And the half-life [3]?
**A.** 17.4 min

**Q.** And the k el at 1 h [4]?
**A.** 0.000245 s⁻¹

**Q.** And the k el at 1 h [5]?
**A.** 0.000122 s⁻¹

**Q.** And the half-life [6]?
**A.** 107 min

**Q.** And the half-life [7]?
**A.** 47.3 min

**Q.** And the Activity [8]?
**A.** 281 g

**Q.** And the Activity (MDA-MB-468 [9])?
**A.** 15.8%

**Q.** And the microsomal CLint [10]?
**A.** 79.7 µL/min/mg

**Q.** And the IC50 [11]?
**A.** 64 nM

**Q.** What about the Activity [12] of the same compound?
**A.** 272 g

**Q.** What about the Activity [13] of the same compound?
**A.** Non-Toxic

**Q.** And the k el at 1 h [14]?
**A.** 0.000663 s⁻¹

**Q.** And the MTD [15]?
**A.** > 1000 mg/kg

**Q.** What about the Papp B→A at 2 h, 5 µM [16] of the same compound?
**A.** 22.1 ×10⁻⁶ cm/s

**Q.** What about the IC50 [17] of the same compound?
**A.** 29400 nM

**Q.** And the k el at 1 h [18]?
**A.** 0.000255 s⁻¹

**Q.** And the IC50 [19]?
**A.** 376 nM

**Q.** What about the IC50 [20] of the same compound?
**A.** 6.2 nM

**Q.** And the microsomal CLint [21]?
**A.** 32.9 µL/min/mg

**Q.** What about the Papp A→B at 2 h, 5 µM [22] of the same compound?
**A.** 8.42 ×10⁻⁶ cm/s

**Q.** What about the Activity [23] of the same compound?
**A.** Non-Toxic

**Q.** And the IC50 [24]?
**A.** 1100 nM

**Q.** What about the recovery at 2 h, 5 µM [25] of the same compound?
**A.** 99.9%

**Q.** What about the Activity [26] of the same compound?
**A.** Non-Toxic

**Q.** And the inhibition in vivo at 50 mg/kg (MDA-MB-468 [27])?
**A.** 54.6%

**Q.** What about the microsomal CLint [28] of the same compound?
**A.** 29.3 µL/min/mg

**Q.** What about the IC50 [29] of the same compound?
**A.** 197 nM

**Q.** And the microsomal CLint [30]?
**A.** 14.7 µL/min/mg
